Experimental data reported in ChEMBL document CHEMBL2375359, “Synthesis and antibacterial evaluation of novel pleuromutilin derivatives” (2013).
Values after ≈ are worked out from the molar mass of the structure shown.

Assays:
Format in all cases: functional
Streptococcus agalactiae [1] = experiment: Antibacterial activity against Streptococcus agalactiae at 80 ug/ml after 24 hrs by Oxford cup assay; conditions: read-out: IZ
In short: (§1)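 Oxford cup diffusion with clinical isolates. Inoculum made in 0.9% saline to a McFarland standard and spread evenly on nutrient agar. Compound solutions, prepared as for the agar dilution test, were added at the stated concentration to Oxford cups set equidistant on the agar surface. Inhibition zones were measured after 24 h at 37 °C.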

Streptococcus agalactiae [2] = experiment: Antibacterial activity against Streptococcus agalactiae at 160 ug/ml after 24 hrs by Oxford cup assay; conditions: read-out: IZ; in short: as §1
Escherichia coli [3] = experiment: Antibacterial activity against Escherichia coli at 80 ug/ml after 24 hrs by Oxford cup assay; conditions: read-out: IZ; in short: as §1
Streptococcus agalactiae [4] = experiment: Antibacterial activity against Streptococcus agalactiae at 320 ug/ml after 24 hrs by Oxford cup assay; conditions: read-out: IZ; in short: as §1
Escherichia coli [5] = experiment: Antibacterial activity against Escherichia coli at 160 ug/ml after 24 hrs by Oxford cup assay; conditions: read-out: IZ; in short: as §1
Escherichia coli [6] = experiment: Antibacterial activity against Escherichia coli at 320 ug/ml after 24 hrs by Oxford cup assay; conditions: read-out: IZ; in short: as §1
[7] = tested on: Staphylococcus epidermidis; experiment: Antibacterial activity against methicillin-resistant Staphylococcus epidermidis at 80 ug/ml after 24 hrs by Oxford cup assay; conditions: read-out: IZ
In short: (§2)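 Oxford cup diffusion: clinical isolate inoculum in 0.9% saline set by McFarland standard, spread evenly on nutrient agar. Cups placed equidistant on the surface and filled with compound solutions prepared as for the agar dilution test, at several concentrations. Inhibition zone measured after 24 h at 37 °C.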

[8] = tested on: Staphylococcus epidermidis; experiment: Antibacterial activity against methicillin-resistant Staphylococcus epidermidis at 160 ug/ml after 24 hrs by Oxford cup assay; conditions: read-out: IZ; in short: as §2
[9] = tested on: Staphylococcus epidermidis; experiment: Antibacterial activity against methicillin-resistant Staphylococcus epidermidis at 320 ug/ml after 24 hrs by Oxford cup assay; conditions: read-out: IZ; in short: as §2
Staphylococcus aureus [10] = experiment: Antibacterial activity against methicillin-resistant Staphylococcus aureus at 80 ug/ml after 24 hrs by Oxford cup assay; conditions: read-out: IZ; in short: as §2
Staphylococcus aureus [11] = experiment: Antibacterial activity against methicillin-resistant Staphylococcus aureus at 160 ug/ml after 24 hrs by Oxford cup assay; conditions: read-out: IZ; in short: as §2
Staphylococcus aureus [12] = experiment: Antibacterial activity against methicillin-resistant Staphylococcus aureus at 320 ug/ml after 24 hrs by Oxford cup assay; conditions: read-out: IZ; in short: as §2
Streptococcus agalactiae [13] = experiment: Antibacterial activity against Streptococcus agalactiae after 48 hrs by agar dilution method
In short: (§3)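 Agar dilution per NCCLS on clinical isolates. 2-fold serial dilutions of compound (2 mL) mixed into 18 mL hot Mueller-Hinton agar. Inoculum from blood slants, adjusted to approx. 10⁵–10⁶ cfu/mL in sterile 0.90% NaCl, then spotted onto the plates. Incubated 36.5 °C, 48 h. MIC is the lowest concentration giving complete growth inhibition. Run in triplicate at pH 7.40.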

Escherichia coli [14] = experiment: Antibacterial activity against Escherichia coli after 48 hrs by agar dilution method; in short: as §3
[15] = tested on: Staphylococcus epidermidis; experiment: Antibacterial activity against methicillin-resistant Staphylococcus epidermidis after 48 hrs by agar dilution method
In short: (§4)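 Agar dilution per NCCLS: 2-fold serial dilutions incorporated into hot Mueller-Hinton agar. Clinical isolates grown from blood slants, suspended in sterile 0.90% NaCl to about 10⁵–10⁶ cfu/mL, spotted onto plates. Incubation 36.5 °C, 48 h. MIC taken as the lowest concentration giving complete growth inhibition. Run in triplicate at pH 7.40.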

Staphylococcus aureus [16] = experiment: Antibacterial activity against methicillin-resistant Staphylococcus aureus after 48 hrs by agar dilution method; in short: as §4

| SMILES | zone of inhibition at 80 µg/mL (Streptococcus agalactiae [1]) | zone of inhibition at 160 µg/mL (Streptococcus agalactiae [2]) | zone of inhibition at 80 µg/mL (Escherichia coli [3]) | zone of inhibition at 320 µg/mL (Streptococcus agalactiae [4]) | zone of inhibition at 160 µg/mL (Escherichia coli [5]) | zone of inhibition at 320 µg/mL (Escherichia coli [6]) | zone of inhibition at 80 µg/mL [7] | zone of inhibition at 160 µg/mL [8] | zone of inhibition at 320 µg/mL [9] | zone of inhibition at 80 µg/mL (Staphylococcus aureus [10]) | zone of inhibition at 160 µg/mL (Staphylococcus aureus [11]) | zone of inhibition at 320 µg/mL (Staphylococcus aureus [12]) | MIC (Streptococcus agalactiae [13]) | MIC (Escherichia coli [14]) | MIC [15] | MIC (Staphylococcus aureus [16]) |
| --- | --- | --- | --- | --- | --- | --- | --- | --- | --- | --- | --- | --- | --- | --- | --- | --- |
| C=C[C@]1(C)C[C@@H](OC(=O)CSC(C)(C)CNC(=O)c2ccccc2Cl)[C@]2(C)[C@H](C)CC[C@]3(CCC(=O)[C@H]32)[C@@H](C)[C@@H]1O | 10.6 mm | 11.2 mm | 11.3 mm | 10.8 mm | 11.9 mm | 14.5 mm | 11.4 mm | 12.2 mm | 13.4 mm | 14.1 mm | 12.2 mm | 14.2 mm | 8 µg/mL (≈ 13.2 µM) | 4 µg/mL (≈ 6.62 µM) | 1 µg/mL (≈ 1.65 µM) | 0.5 µg/mL (≈ 0.827 µM) |
| C=C[C@]1(C)C[C@@H](OC(=O)CSC(C)(C)CNC(=O)c2cccc(Cl)c2)[C@]2(C)[C@H](C)CC[C@]3(CCC(=O)[C@H]32)[C@@H](C)[C@@H]1O | 10.4 mm | 13.9 mm | 11.9 mm | 12.2 mm | 10.7 mm | 15.7 mm | 9.45 mm | 10.6 mm | 11.9 mm | 11.9 mm | 13.1 mm | 13.5 mm | 32 µg/mL (≈ 53 µM) | 8 µg/mL (≈ 13.2 µM) | 16 µg/mL (≈ 26.5 µM) | 8 µg/mL (≈ 13.2 µM) |
| C=C[C@]1(C)C[C@@H](OC(=O)CSC(C)(C)CNC(=O)c2ccc(Cl)cc2)[C@]2(C)[C@H](C)CC[C@]3(CCC(=O)[C@H]32)[C@@H](C)[C@@H]1O | 10.8 mm | 12.1 mm | 11.8 mm | 14 mm | 12.9 mm | 12.6 mm | 8.72 mm | 12.7 mm | 12.4 mm | 11.8 mm | 13.8 mm | 14.6 mm | 4 µg/mL (≈ 6.62 µM) | 2 µg/mL (≈ 3.31 µM) | 0.5 µg/mL (≈ 0.827 µM) | 1 µg/mL (≈ 1.65 µM) |
| C=C[C@]1(C)C[C@@H](OC(=O)CSC(C)(C)CNC(=O)c2ccccc2C)[C@]2(C)[C@H](C)CC[C@]3(CCC(=O)[C@H]32)[C@@H](C)[C@@H]1O | 10 mm | 10.9 mm | 12.1 mm | 12.4 mm | 13.7 mm | 15 mm | 10.7 mm | 12.9 mm | 13.8 mm | 10.3 mm | 11.8 mm | 12.3 mm | 0.5 µg/mL (≈ 0.856 µM) | 2 µg/mL (≈ 3.43 µM) | 16 µg/mL (≈ 27.4 µM) | 0.25 µg/mL (≈ 0.428 µM) |
| C=C[C@]1(C)C[C@@H](OC(=O)CSC(C)(C)CNC(=O)c2cccc(C)c2)[C@]2(C)[C@H](C)CC[C@]3(CCC(=O)[C@H]32)[C@@H](C)[C@@H]1O | 13 mm | 13 mm | 11.3 mm | 13.6 mm | 13.7 mm | 15.5 mm | 9.9 mm | 10.8 mm | 12.4 mm | 11.2 mm | 13.2 mm | 13.1 mm | 2 µg/mL (≈ 3.43 µM) | 8 µg/mL (≈ 13.7 µM) | 16 µg/mL (≈ 27.4 µM) | 1 µg/mL (≈ 1.71 µM) |
| C=C[C@]1(C)C[C@@H](OC(=O)CSC(C)(C)CNC(=O)c2ccc(C)cc2)[C@]2(C)[C@H](C)CC[C@]3(CCC(=O)[C@H]32)[C@@H](C)[C@@H]1O | 9.82 mm | 10.9 mm | 9.8 mm | 12.3 mm | 15.1 mm | 16.6 mm | 10.9 mm | 10.3 mm | 12.1 mm | 10.4 mm | 11.5 mm | 12.6 mm | 0.5 µg/mL (≈ 0.856 µM) | 4 µg/mL (≈ 6.85 µM) | 16 µg/mL (≈ 27.4 µM) | 0.25 µg/mL (≈ 0.428 µM) |
| C=C[C@]1(C)C[C@@H](OC(=O)CSC(C)(C)CNC(=O)c2ccccc2OC)[C@]2(C)[C@H](C)CC[C@]3(CCC(=O)[C@H]32)[C@@H](C)[C@@H]1O | 11.8 mm | 13 mm | 12.4 mm | 13.7 mm | 15.5 mm | 17.4 mm | 10.8 mm | 12.5 mm | 13.5 mm | 9.5 mm | 12.1 mm | 12.4 mm | 2 µg/mL (≈ 3.33 µM) | 4 µg/mL (≈ 6.67 µM) | 8 µg/mL (≈ 13.3 µM) | 0.25 µg/mL (≈ 0.417 µM) |
| C=C[C@]1(C)C[C@@H](OC(=O)CSC(C)(C)CNC(=O)c2cccc(OC)c2)[C@]2(C)[C@H](C)CC[C@]3(CCC(=O)[C@H]32)[C@@H](C)[C@@H]1O | 12.6 mm | 12.4 mm | 12.2 mm | 13.4 mm | 13.3 mm | 14.3 mm | 11.4 mm | 11.7 mm | 12.5 mm | 11.8 mm | 13 mm | 12.8 mm | 4 µg/mL (≈ 6.67 µM) | 8 µg/mL (≈ 13.3 µM) | 32 µg/mL (≈ 53.3 µM) | 2 µg/mL (≈ 3.33 µM) |
| C=C[C@]1(C)C[C@@H](OC(=O)CSC(C)(C)CNC(=O)c2ccc(OC)cc2)[C@]2(C)[C@H](C)CC[C@]3(CCC(=O)[C@H]32)[C@@H](C)[C@@H]1O | 16 mm | 15.9 mm | 15.7 mm | 16.6 mm | 17.1 mm | 18.5 mm | 14.4 mm | 15.2 mm | 18.3 mm | 15.3 mm | 18.4 mm | 19.7 mm | 0.5 µg/mL (≈ 0.834 µM) | 1 µg/mL (≈ 1.67 µM) | 2 µg/mL (≈ 3.33 µM) | 0.25 µg/mL (≈ 0.417 µM) |
| C=C[C@]1(C)C[C@@H](OC(=O)CSC(C)(C)CNC(=O)c2ccccc2N)[C@]2(C)[C@H](C)CC[C@]3(CCC(=O)[C@H]32)[C@@H](C)[C@@H]1O | 12 mm | 11.8 mm | 13.1 mm | 11.9 mm | 13.7 mm | 13.8 mm | 15.3 mm | 16 mm | 17.4 mm | 16.6 mm | 18.9 mm | 19.6 mm | 0.5 µg/mL (≈ 0.855 µM) | 2 µg/mL (≈ 3.42 µM) | 0.5 µg/mL (≈ 0.855 µM) | 1 µg/mL (≈ 1.71 µM) |
| C=C[C@]1(C)C[C@@H](OC(=O)CSC(C)(C)CNC(=O)c2cccc(N)c2)[C@]2(C)[C@H](C)CC[C@]3(CCC(=O)[C@H]32)[C@@H](C)[C@@H]1O | 8.86 mm | 9.8 mm | 9.94 mm | 9.66 mm | 12.5 mm | 10.7 mm | 9.63 mm | 9.72 mm | 11.2 mm | 9.56 mm | 10.8 mm | 10.2 mm | 0.5 µg/mL (≈ 0.855 µM) | 8 µg/mL (≈ 13.7 µM) | 1 µg/mL (≈ 1.71 µM) | 2 µg/mL (≈ 3.42 µM) |
| C=C[C@]1(C)C[C@@H](OC(=O)CSC(C)(C)CNC(=O)c2ccc(N)cc2)[C@]2(C)[C@H](C)CC[C@]3(CCC(=O)[C@H]32)[C@@H](C)[C@@H]1O | 10.9 mm | 11.6 mm | 18.1 mm | 11.4 mm | 17.8 mm | 18.8 mm | 17.3 mm | 18.1 mm | 17.9 mm | 20.6 mm | 21.6 mm | 22.2 mm | 0.5 µg/mL (≈ 0.855 µM) | 2 µg/mL (≈ 3.42 µM) | 0.5 µg/mL (≈ 0.855 µM) | 0.25 µg/mL (≈ 0.427 µM) |
